{"source": "paper PMC9727797", "about": "(Molecular Biology of the Cell, 2022)", "key": {"[1]": {"system": "KIRC-1 cells", "assay": "Preanaphase spindle monopolarity, KIRC-1 cells", "format": "cell-based, human", "in_short": "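TP53–/– RPE-1 and KIRC-1 cells were grown in DMEM with 10% FBS, penicillin and streptomycin; KIRC-1 medium also contained 10 μM STLC. Cells on coverslips were treated overnight with increasing test-compound concentrations or DMSO. They were then methanol-fixed and stained for KIF15, tubulin and DNA. Preanaphase spindles were scored monopolar or bipolar, in triplicate with n = 100 per replicate (± SEM).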"}, "[2]": {"biological_target": "T1, Eg5 (Homo sapiens, UniProt P52732)", "T1 sequence (P52732 1-1056)": "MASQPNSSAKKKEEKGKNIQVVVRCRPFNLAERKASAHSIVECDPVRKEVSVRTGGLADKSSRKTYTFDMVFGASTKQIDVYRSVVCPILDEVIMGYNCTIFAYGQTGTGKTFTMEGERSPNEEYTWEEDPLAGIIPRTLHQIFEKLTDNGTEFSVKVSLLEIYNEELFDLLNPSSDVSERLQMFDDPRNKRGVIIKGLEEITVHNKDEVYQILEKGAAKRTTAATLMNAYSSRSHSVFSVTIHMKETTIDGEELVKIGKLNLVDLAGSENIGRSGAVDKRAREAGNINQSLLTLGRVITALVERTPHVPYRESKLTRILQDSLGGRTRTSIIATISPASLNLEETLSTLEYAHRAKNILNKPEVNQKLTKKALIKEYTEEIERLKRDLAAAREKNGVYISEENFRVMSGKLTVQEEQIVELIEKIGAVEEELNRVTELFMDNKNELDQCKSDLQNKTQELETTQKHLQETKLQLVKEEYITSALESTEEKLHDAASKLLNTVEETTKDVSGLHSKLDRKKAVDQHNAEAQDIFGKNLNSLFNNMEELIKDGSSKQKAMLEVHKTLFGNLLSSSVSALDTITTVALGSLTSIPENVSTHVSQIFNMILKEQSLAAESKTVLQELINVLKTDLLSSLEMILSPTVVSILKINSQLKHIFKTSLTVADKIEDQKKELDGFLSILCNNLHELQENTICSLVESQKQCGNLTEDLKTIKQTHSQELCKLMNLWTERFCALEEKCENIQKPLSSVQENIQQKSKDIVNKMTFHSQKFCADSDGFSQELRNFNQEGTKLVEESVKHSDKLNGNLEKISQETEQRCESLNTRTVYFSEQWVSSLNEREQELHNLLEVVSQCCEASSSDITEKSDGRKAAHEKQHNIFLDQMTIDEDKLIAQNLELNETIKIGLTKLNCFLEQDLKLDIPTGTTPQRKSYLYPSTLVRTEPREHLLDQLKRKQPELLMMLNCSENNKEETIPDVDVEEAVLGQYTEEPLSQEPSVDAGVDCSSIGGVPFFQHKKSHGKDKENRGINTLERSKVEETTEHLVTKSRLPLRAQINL", "assay": "Microtubule gliding assay, Eg5", "format": "biochemical", "conditions": "24 µM Munesib-1 or 100 µM Fift-IN", "in_short": "(§1)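 Gliding assays with other motors used His6-Eg5, His6-EGFP-HSET or K560 (truncated kinesin-1), with test compound at 24 µM or 100 µM. Frames were captured every 5 s for 1 min at 100×. Velocity was the distance travelled in 1 min, from ≥15 microtubules at each of three locations (n ≥ 50 per slide).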"}, "[3]": {"biological_target": "T2, K560, a truncated form of kinesin-1 (Homo sapiens, UniProt P33176)", "T2 sequence (P33176 1-560 limits assumed)": "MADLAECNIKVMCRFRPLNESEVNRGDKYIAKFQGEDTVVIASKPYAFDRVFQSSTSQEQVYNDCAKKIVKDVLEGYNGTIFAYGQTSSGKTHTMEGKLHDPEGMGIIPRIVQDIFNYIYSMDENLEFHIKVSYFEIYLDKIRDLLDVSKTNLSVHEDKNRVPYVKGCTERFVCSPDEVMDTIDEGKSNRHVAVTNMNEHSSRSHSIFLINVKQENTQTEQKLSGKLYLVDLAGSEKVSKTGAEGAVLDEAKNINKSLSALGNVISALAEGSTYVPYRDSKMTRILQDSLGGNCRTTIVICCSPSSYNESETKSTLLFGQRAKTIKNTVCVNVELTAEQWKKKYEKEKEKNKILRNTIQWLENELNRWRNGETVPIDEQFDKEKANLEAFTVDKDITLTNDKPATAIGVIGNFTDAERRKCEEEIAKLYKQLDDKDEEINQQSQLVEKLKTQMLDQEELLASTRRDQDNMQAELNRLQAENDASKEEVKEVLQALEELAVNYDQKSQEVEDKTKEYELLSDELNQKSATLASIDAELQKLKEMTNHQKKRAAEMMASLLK", "assay": "Microtubule gliding assay, K560", "format": "biochemical", "conditions": "24 µM Munesib-1 or 100 µM Fift-IN", "in_short": "as §1"}, "[4]": {"system": "RPE-1 cells", "assay": "Live cell imaging of metaphase duration", "format": "cell-based, human", "conditions": "Munesib-1 50 µM, Fift-IN and GW108X 25 µM"}, "[5]": {"system": "KIF15 on spindle microtubules in RPE-1 cells", "assay": "KIF15 on metaphase spindles", "format": "cell-based, human", "conditions": "Fift-IN 25 µM, Munesib-1 50 µM", "in_short": "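RPE-1 cells on glass coverslips were treated overnight with test compound (25 or 50 µM) or DMSO in normal medium. Cells were fixed in 100% methanol at –20°C for 10 min. Staining used rabbit anti-KIF15 (1:2000, 1 h), FITC anti-α-tubulin (1:500, 30 min) and Hoechst 33342. Max-intensity z-projections were imaged.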"}, "[6]": {"biological_target": "T3, KIF15-N420 (Homo sapiens, UniProt Q9NS87)", "T3 sequence (Q9NS87 1-420 limits assumed)": "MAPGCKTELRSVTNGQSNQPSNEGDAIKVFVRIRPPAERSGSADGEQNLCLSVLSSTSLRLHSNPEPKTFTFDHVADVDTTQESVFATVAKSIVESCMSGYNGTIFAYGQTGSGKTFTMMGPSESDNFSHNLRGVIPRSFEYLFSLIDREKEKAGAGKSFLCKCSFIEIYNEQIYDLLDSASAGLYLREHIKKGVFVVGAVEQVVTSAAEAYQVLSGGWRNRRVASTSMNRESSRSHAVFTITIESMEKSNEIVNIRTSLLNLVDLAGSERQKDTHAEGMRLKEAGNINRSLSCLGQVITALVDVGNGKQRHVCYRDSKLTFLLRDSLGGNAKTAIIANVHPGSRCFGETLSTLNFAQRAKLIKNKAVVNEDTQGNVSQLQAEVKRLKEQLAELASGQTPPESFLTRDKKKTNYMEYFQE", "assay": "Microtubule-dependent steady-state ATPase assay", "format": "biochemical", "conditions": "2 mM ATP; for kcat, microtubule-dependent ATPase: fit ± 95% CI", "in_short": "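Microtubule-dependent KIF15-N420 ATPase used an NADH-coupled read-out (A340, 25°C), with rates normalised to active motor concentration. ATP was held at 2 mM and microtubules varied over eight concentrations from 0 to 8 μM. Test compound was at 3, 5, 20 or 30 μM, with a DMSO control. Michaelis-Menten fits were weighted by 1/SEM, n = 6–9 per microtubule concentration. kcat and Km are given as fit ± 95% CI.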"}}, "data": [{"smiles": "COC(=O)c1ccc2c(c1)N(C)S(=O)(=O)c1cnc(SC)nc1-2", "note": "[Munesib-1, Methyl 6-methyl-2-(methylthio)-6H-benzo[c]pyrimido[4,5-e][1,2]thiazine-8-carboxylate 5,5-dioxide]", "values": [{"measurement": "effect on monopolar spindles compared with Fift-IN", "setting": "[1]; 75 μM", "result": "comparatively modest"}, {"measurement": "monopolar spindles", "setting": "[1]; 75 μM", "result": "less than 70%"}, {"measurement": "monopolarity index relative to cells treated with DMSO", "setting": "[1]; increasing concentrations", "result": "concentration-dependent increase"}, {"measurement": "inhibition of microtubule gliding, Eg5", "setting": "[2]", "result": "neither substantially inhibited"}, {"measurement": "inhibition of microtubule gliding, K560", "setting": "[3]", "result": "neither substantially inhibited"}, {"measurement": "metaphase duration (metaphase plate formation until anaphase onset)", "setting": "[4]", "result": "no significant change in metaphase timing"}, {"measurement": "amount of KIF15 on metaphase spindle", "setting": "[5]", "result": "little effect"}, {"measurement": "kcat, microtubule-dependent ATPase", "setting": "[6]; 3 μM compound", "result": "8.5 ± 1", "unit": "s^–1"}, {"measurement": "kcat, microtubule-dependent ATPase", "setting": "[6]; 5 μM compound", "result": "8.2 ± 3", "unit": "s^–1"}, {"measurement": "kcat, microtubule-dependent ATPase", "setting": "[6]; 30 μM compound", "result": "11.6 ± 6", "unit": "s^–1"}, {"measurement": "mode of inhibition with respect to microtubules", "setting": "[6]", "result": "less conclusive"}]}]}
